Compound activity from PubChem BioAssay.
Calb biofilm kill: mixtures killing C. albicans biofilm; C. albicans biofilm persisters + clotrimazole, fluorescence viability; primary screen in compound mixtures of four per well; inhibition, % at 7.6 µM; 120,000 compounds, 0.02% hits; AID 1242;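 active means inhibition above 30.3% in the primary screen of four-compound pools, then above 30% when the compound was retested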;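 further: compounds exposed to preformed 24 h biofilms for 48 h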
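Test system: C. albicans CAF4-2 wild-type biofilms; buffer or medium: RPMI/MOPS medium, pH 7.0; schedule: 24 h biofilm formation, then 48 h compound exposure, 37 °C; detection: Alamar Blue fluorescence; measure: percent inhibition of biofilm viability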
Bim-Mcl-1: inhibitors of Bim-Mcl-1 interaction, human; AID 1009; Q07820; 190,000 compounds, 0.1% hits; Bead-based flow cytometry, Bim peptide-Mcl-1 binding; inhibition, % at 10 µM; in the data active means inhibition above about 40%
Target sequence (Q07820 whole entry, looked up): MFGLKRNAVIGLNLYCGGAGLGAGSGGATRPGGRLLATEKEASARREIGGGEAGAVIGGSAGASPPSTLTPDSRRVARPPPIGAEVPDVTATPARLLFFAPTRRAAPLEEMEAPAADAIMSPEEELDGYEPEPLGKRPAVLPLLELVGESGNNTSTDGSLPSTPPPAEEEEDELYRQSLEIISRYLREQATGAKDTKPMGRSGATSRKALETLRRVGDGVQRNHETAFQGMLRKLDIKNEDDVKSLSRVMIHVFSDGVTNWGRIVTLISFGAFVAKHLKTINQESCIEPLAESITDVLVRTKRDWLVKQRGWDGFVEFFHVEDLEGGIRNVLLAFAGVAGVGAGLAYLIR
Mcl1 Noxa PPI: Mcl-1/Noxa interaction inhibition. TR-FRET Mcl-1/Noxa peptide binding, 2 h. inhibition, % at 21.7 µM. 220,000 compounds, 1.5% hits. AID 1022;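 active means compounds that cut the protein-peptide binding signal by more than 50% relative to plate controls in a single-dose test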;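 further: His-tagged Mcl-1 with rhodamine Noxa BH3 peptide and terbium anti-His antibody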
Calpain2 inh: calpain II (pig) inhibition. purified calpain II, fluorogenic peptide substrate, 30 min. inhibition, % at 16 µM. 220,000 compounds, 0.37% hits. AID 1236;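 active means inhibition above about 50%, limit read from the data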
Arbovirus anti: arbovirus infection inhibition. inhibition, % at 10 µM. AID 1251. arbovirus infection cell-based antiviral screen. 200,000 compounds, 0.37% hits; in the data active means inhibition above about 30%
Mcl1-Bid inh: disrupts binding of human Mcl-1 to Bid peptide; TR-FRET Mcl-1/Bid-Dy647 peptide binding, 1536-well; inhibition, % at 21.7 µM; 220,000 compounds, 0.97% hits; AID 1021;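 active means compounds that cut the binding signal by more than half at the single screening dose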;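 further: His-tagged Mcl-1 with europium anti-His antibody binding Bid BH3 peptide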
Of the large screens only hits and unclear results are named; the others gave an inactive call. This is a sample that favours compounds with a hit; in the whole collection about 2.8% have one here.

CSc1nc(NCCOCCO)c2sc3nc(-c4ccco4)c4c(c3c2n1)CCC4	Mcl1 Noxa PPI 96 (no result: Calb biofilm kill)
Cc1ccn2c(-c3n[nH]c(=S)n3C)c(C)nc2c1	Mcl1 Noxa PPI 54
COCC(O)CSc1nc(C)[nH]c1[N+](=O)[O-] (stereo not drawn)	Mcl1-Bid inh 86.7 (no result: Calb biofilm kill)
CCOC(=O)c1cc(-c2ccc(F)cc2)n(CCC(=O)NC2CCN(Cc3ccccc3)CC2)c1C	none
CN(/N=C/c1cccnc1)c1cnc2ccccc2n1	none
CCC1CCC2(CC1)NC(CO)(CO)CO2 (stereo not drawn)	Mcl1-Bid inh 64 (no result: Calb biofilm kill)
N#Cc1cc([N+](=O)[O-])ccc1NC(=O)COC(=O)C12CC3CC(CC(C3)C1)C2	Calpain2 inh 53.9
COC(=O)c1cnc(NNS(=O)(=O)c2ccc(C(F)(F)F)cc2)nc1C(F)(F)F	none (no result: Bim-Mcl-1, Arbovirus anti)
O=C(O)c1cccc(Nc2cc(Cl)c3nonc3c2[N+](=O)[O-])c1	none
C(#CCN1CCC(Cc2ccccc2)CC1)COCCOCc1ccccc1	none
CC(=O)N1c2ccccc2C2(O)N=C(C)SC12 (stereo not drawn)	Mcl1 Noxa PPI 55
CN(C)C(=O)c1nc2ccccc2s1	none
COc1ccc(-c2cc3ccccc3oc2=O)cc1NC(=O)c1ccc(Br)o1	Mcl1-Bid inh 59.9 (no result: Calb biofilm kill)
Cc1cc(C)c(NC(=O)c2sc3nc4c(cc3c2N)C(=O)CC(C)(C)C4)c(C)c1	none
CCN1CCN(Cc2cccc(Oc3ccc(Cl)cc3)c2)CC1	none (no result: Calb biofilm kill)
COc1ccc2oc(=O)c(-c3csc(Nc4ccc(O)cc4)n3)cc2c1	Mcl1 Noxa PPI 73.0
CC(=O)c1ccc(NC(=O)Nc2ccc3c(c2)N(C)C(=O)CS3)cc1	Mcl1 Noxa PPI 61 (no result: Calb biofilm kill)
CCOC(=O)CSc1nc2ccsc2c(=O)n1C1CCN(C(=O)OCC)CC1	none (no result: Calb biofilm kill)
COc1ccc(NC(=O)COC(=O)CCCc2c[nH]c3ccccc23)cc1	none (no result: Calb biofilm kill)
Cc1[nH]n(C(N)=S)c(=O)c1N=Nc1ccc(S(=O)(=O)N2CCCCCC2)cc1	Bim-Mcl-1 51 (no result: Calb biofilm kill)
O=c1nc(SCc2ccccc2Cl)nc(-c2ccc(Cl)cc2)[nH]1	Calpain2 inh 50 (no result: Bim-Mcl-1, Arbovirus anti)
COc1cccc(Oc2nccc(N(C)C)c2C#N)c1	none
O=S1(=O)NC(=NCCOCCO)c2ccccc21	none
Nc1ccc(C(=O)N/N=C\C=C\c2ccc([N+](=O)[O-])cc2)cc1	none
O=C1C(Cl)=C(Nc2ccc3cn[nH]c3c2)C(=O)c2ccccc21	Mcl1 Noxa PPI 93 (no result: Bim-Mcl-1, Arbovirus anti)
CC(=O)c1cccc(NC(=O)c2ccc(Br)o2)c1	none (no result: Calb biofilm kill)
O=c1oc2cc(O)ccc2c2oc3cc(O)ccc3c12	Mcl1 Noxa PPI 55
COc1ccc2nc(NC(=O)c3ccc(-c4cccc([N+](=O)[O-])c4)o3)sc2c1	Mcl1 Noxa PPI 62, Mcl1-Bid inh 79
Cc1c(Br)c([N+](=O)[O-])nn1CC(=O)Nc1cccc2nonc12	none
CC(=O)c1ccc(N2CCN(C(=O)CCCn3c(=S)[nH]c4cc5c(cc4c3=O)OCO5)CC2)cc1	Mcl1-Bid inh 55 (no result: Calb biofilm kill)
NS(=O)(=O)c1ccc(NCc2c(F)cccc2Cl)cc1	none (no result: Calb biofilm kill)
CN(Cc1ccccc1)c1ccc(S(=O)(=O)N2CCC(C(=O)O)CC2)cc1[N+](=O)[O-]	none
COCCCNC(=S)Nc1c(C)cc(C)cc1C	none (no result: Bim-Mcl-1, Arbovirus anti)
Cc1ccc(C(=O)NCCCn2ccnc2)o1	Mcl1-Bid inh 62 (no result: Calb biofilm kill)
COc1ccc(OC)c(C(c2nnnn2C2CCCC2)N2CCN(c3ccccc3F)CC2)c1 (stereo not drawn)	Calpain2 inh 51 (no result: Calb biofilm kill)
COc1cc(/C=C2\SC(=N)N(c3ccc(F)cc3)C2=O)ccc1O	Mcl1 Noxa PPI 53
CC(C)CC(NC(N)=O)C(=O)Nc1ccc(Oc2ccccc2)cc1 (stereo not drawn)	none
CCOC(=O)c1c(NC(=O)c2ccco2)sc2c1CCCC2	none (no result: Calb biofilm kill)
COc1cccc(-n2c(SCC(=O)OC(C)C)nnc2-c2cccnc2)c1	Calpain2 inh 52.0 (no result: Calb biofilm kill)
CNC(=O)c1ccccc1-c1cn(C)c2ccccc2c1=O	none
Cc1ncc(CO)c(/C=N/NC(=O)c2ccc(Br)cc2)c1O	none
Cn1c(C2=C(O)CN(c3ccccc3)C2=N)nc2ccccc21	none
CCCCCCn1c(=O)c(Cc2ccccc2)c(O)c2ccccc21	none
O=C(Nc1ccccc1)Nc1snnc1C(=O)Nc1cccc(O)c1	Arbovirus anti 48
C1=CC2CC1CC2CN1CCN(Cc2ccccc2)CC1 (stereo not drawn)	Mcl1-Bid inh 61 (no result: Calb biofilm kill)
O=C1C=C(Nc2ccccc2)c2ccccc2C1=O	none
Cc1ccc(N2C(=O)C3C(C2=O)C2C=CC3C23CC3)c([N+](=O)[O-])c1 (stereo not drawn)	none
Cc1cc(C(=O)CSc2nnc(-c3ccncc3)n2-c2ccccc2)c(C)n1C	Mcl1-Bid inh 51 (no result: Calb biofilm kill)
Cn1c(N)c(C(=O)COC(=O)c2cc(-c3ccco3)nc3ccccc23)c(=O)n(Cc2ccccc2)c1=O	Mcl1 Noxa PPI 106
O=C1ON=C(c2cccc([N+](=O)[O-])c2)/C1=C/c1ccc(O)cc1	Mcl1 Noxa PPI 66
Cn1c(N)c(C(=O)COC(=O)CCCc2nc3ccccc3s2)c(=O)n(C)c1=O	Calpain2 inh 51
CO/N=C/NC(=O)c1ccc([N+](=O)[O-])c(CS(=O)(=O)c2ccc(Cl)cc2)c1	Mcl1 Noxa PPI 65 (no result: Calb biofilm kill)
O=C(COC(=O)c1cncc(Br)c1)NCc1ccc(F)cc1	none
COc1cccc(/C=C/C(=O)N2CCN(S(=O)(=O)c3ccccc3)CC2)c1OC	none (no result: Bim-Mcl-1, Arbovirus anti)
COc1ccc2oc(=O)c(-c3nnc(NCc4ccco4)s3)cc2c1	Mcl1-Bid inh 64.7 (no result: Calb biofilm kill)
O=C(COC(=O)C12CC3CC(CC(C3)C1)C2)Nc1ccc([N+](=O)[O-])cc1Br	none
COC(=O)c1ccccc1NC(=O)CN1CCC(n2nnc3cc(F)ccc32)CC1	Arbovirus anti 40 (no result: Calb biofilm kill)
C#CCOCCOCCOCCNc1nc(N2CCN(C(=O)Cn3cc(CCCN=C(N)N)nn3)CC2)nc(N2CCN(C(=O)Cn3cc(CCCN=C(N)N)nn3)CC2)n1	Mcl1-Bid inh 58
c1ccc2c(c1)[nH]c1c(N3CCOCC3)ncnc12	none (no result: Calb biofilm kill)
CCOc1ccc(S(=O)(=O)N(C)c2ccc(OCC(=O)NCCc3ccc(OC)cc3)cc2)cc1	none (no result: Bim-Mcl-1, Arbovirus anti)
Cc1ccc(NC(=S)N(Cc2cccc(Br)c2)CC2CCC(C(=O)O)CC2)cc1 (stereo not drawn)	none
Cc1ccc(C(=O)NC(=S)Nc2nc(-c3cccc([N+](=O)[O-])c3)cs2)c(Cl)c1	none
CCOc1ccccc1NC(=O)c1cc(-c2ccncc2)nc2c(Cl)cccc12	Mcl1-Bid inh 51
COc1ccc(Oc2cc(C(F)(F)F)nc(N(C)C)n2)cc1	none
Cc1cccc(Nc2c3c(nc4ccccc24)CCC3)c1	none (no result: Bim-Mcl-1, Arbovirus anti)
N#Cc1c(N)sc(=S)c2c1CCN(Cc1ccccc1)C2	Mcl1 Noxa PPI 71 (no result: Calb biofilm kill)
COc1ccc2ccccc2c1/C=N/N1C(=O)CSC1=S	Arbovirus anti 32
O=C(O)CCCC(=O)Nc1nc2n(n1)C(c1ccc(F)cc1)CC(c1ccc(Cl)cc1)N2 (stereo not drawn)	Arbovirus anti 39 (no result: Calb biofilm kill)
O=[N+]([O-])c1cccc(C2Nc3cccc4cccc(c34)N2)c1	none
